Results from publication PMC3073091 (Chromatographia, 2011).

What was measured:
[1] = pilot pharmacokinetic study in rats after intravenous administration; format: in vivo, rat
How it was run: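 Male Wistar rats (13–15 weeks, 200–220 g) were fasted overnight with free water access. They received 3 mg kg−1 i.v. in 0.9% saline. Under thiopental (70 mg kg−1), blood was taken by decapitation at 5, 10, 30, 60, 120 and 240 min (n = 5 per time). Serum was stored at −30 °C, then 100 µL was extracted into ethyl acetate with internal standard for LC–MS–MS. Non-compartmental analysis used mean concentrations: t1/2 = 0.693/λz, Cl = dose/AUC0-inf, Vss = D·AUMC/AUC².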

[2] = stability of DL76 in rat serum QC samples under storage and process conditions; format: in vitro ADME; details: bench top, post preparative, freeze/thaw, long term
human H3 receptor = details: read-out: hKi; human H3 receptor stably expressed in CHO-K1 cells; preliminary pharmacological studies; cited from earlier work
[3] = male, Wistar, rat, serum, iv, 3 mg/kg

CC(C)(C)c1ccc(OCCCN2CCCCC2)cc1 [DL76, 1-[3-(4-tert-butylphenoxy)propyl]piperidine]
clearance [1, 3]: 217 mL/min/kg | half-life [1, 3]: 1.41 h | serum concentration of DL76 in a representative rat serum sample ([1]; rat serum after i.v. 3 mg kg^−1, time not stated): 67.82 ng/mL | stability in rat serum (all storage and process tests) [2]: good stability | Ki (human H3 receptor): 22 ± 3 nM
